# In ChEMBL document CHEMBL2417372, “Design, synthesis, and mechanism of action of 2-(3-hydroxy-5-methoxyphenyl)-6-pyrrolidinylquinolin-4-one as a potent anticancer lead” (Bioorg Med Chem Lett, 2013):
# Legend:
# OVCAR-4 = experiment: Cytotoxicity against human OVCAR4 cells after 48 hrs; assay type: functional; settings: OVCAR-4, 48 h
# HOP-92 = experiment: Cytotoxicity against human HOP92 cells after 48 hrs; assay type: functional; settings: HOP-92, 48 h
# SK-MEL-28 = experiment: Cytotoxicity against human SK-MEL-28 cells after 48 hrs; assay type: functional; settings: SK-MEL-28, 48 h
# NCI-H460 = experiment: Cytotoxicity against human NCI-H460 cells after 48 hrs; assay type: functional, cell-based; settings: NCI-H460, 48 h
# UACC-257 = experiment: Cytotoxicity against human UACC257 cells after 48 hrs; assay type: functional; settings: UACC-257, 48 h
# NCI-H23 = experiment: Cytotoxicity against human NCI-H23 cells after 48 hrs; assay type: functional; settings: NCI-H23, 48 h
# Malme-3M = experiment: Cytotoxicity against human MALME-3M cells after 48 hrs; assay type: functional
# Tubulin (Homo sapiens) = Tubulin (Homo sapiens) (UniProt P68371+Q9H4B7+P0DPH7+P68366+Q13509+Q71U36+P04350+Q3ZCM7+P07437+P68363+Q9BQE3+Q6PEY2+Q13885+Q9BVA1+Q9BUF5); experiment: Inhibition of tubulin polymerization in human NCI-H522 cells assessed as alpha-tubulin accumulation in cytoskeletal fraction after 24 hrs by Western blot analysis; assay type: cell-based
# How it was run: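 NCI-H522 cells were exposed for 24 h to compound (10, 30 or 100 nM) or DMSO vehicle. They were then lysed 5 min at 37 °C in hypotonic buffer (1 mM MgCl2, 2 mM EGTA, 0.5% NP-40, protease inhibitors, 20 mM Tris-HCl pH 6.8) and centrifuged at 15,000 × g for 10 min at 25 °C. α- and β-tubulin were assessed in the cytoskeletal fraction.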
# SNB-75 = experiment: Cytotoxicity against human SNB75 cells after 48 hrs; assay type: functional; settings: SNB-75, 48 h
# MDA-MB-231 = experiment: Cytotoxicity against human MDA-MB-231 cells after 48 hrs; assay type: functional; settings: MDA-MB-231, 48 h
# HCT-116 = experiment: Cytotoxicity against human HCT116 cells after 48 hrs; assay type: functional; settings: HCT-116, 48 h
# COLO 205 = experiment: Cytotoxicity against human COLO205 cells after 48 hrs; assay type: functional; settings: COLO 205, 48 h
# SF-295 = experiment: Cytotoxicity against human SF295 cells after 48 hrs; assay type: functional; settings: SF-295, 48 h
# UACC-62 = experiment: Cytotoxicity against human UACC62 cells after 48 hrs; assay type: functional; settings: UACC-62, 48 h
# HCT-15 = experiment: Cytotoxicity against human HCT15 cells after 48 hrs; assay type: functional; settings: HCT-15, 48 h
# CAKI-1 = experiment: Cytotoxicity against human CAKI-1 cells after 48 hrs; assay type: functional; settings: CAKI-1, 48 h
# SK-MEL-2 = experiment: Cytotoxicity against human SK-MEL-2 cells after 48 hrs; assay type: functional; settings: SK-MEL-2, 48 h
# How it was run: (§1)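 Tested in the NCI-60 human cancer cell line panel. Results are given as log concentrations: GI50 reduced cell growth to 50% […], TGI caused total growth inhibition, and LC50 killed 50% of the test population.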
# OVCAR-3 = experiment: Cytotoxicity against human OVCAR3 cells after 48 hrs; assay type: functional; settings: OVCAR-3, 48 h
# DU-145 = experiment: Cytotoxicity against human DU145 cells after 48 hrs; assay type: functional; settings: DU-145, 48 h
# NCI-H522 [1] = experiment: Cytotoxicity against human NCI-H522 cells after 48 hrs by MTT assay; assay type: functional, cell-based; settings: NCI-H522, 48 h
# 786-0 = experiment: Cytotoxicity against human 786-0 cells after 48 hrs; assay type: functional; settings: 786-0, 48 h
# NCI-H322M = experiment: Cytotoxicity against human NCI-H322M cells after 48 hrs; assay type: functional
# HCC 2998 = experiment: Cytotoxicity against human HCC2998 cells after 48 hrs; assay type: functional; settings: HCC 2998, 48 h
# SK-MEL-5 = experiment: Cytotoxicity against human SK-MEL-5 cells after 48 hrs; assay type: functional; settings: SK-MEL-5, 48 h
# MDA-MB-435 = experiment: Cytotoxicity against human MDA-MB-435 cells after 48 hrs; assay type: functional; settings: MDA-MB-435, 48 h
# RPMI-8226 = experiment: Cytotoxicity against human RPMI8226 cells after 48 hrs; assay type: functional; settings: RPMI-8226, 48 h
# SNB-19 = experiment: Cytotoxicity against human SNB19 cells after 48 hrs; assay type: functional; settings: SNB-19, 48 h
# SN12C = experiment: Cytotoxicity against human SN12C cells after 48 hrs; assay type: functional
# [2] = Cytotoxicity against human EKVX cells after 48 hrs; assay type: functional; how it was run: as §1
# NCI-H522 [3] = experiment: Cytotoxicity against human NCI-H522 cells after 48 hrs; assay type: functional; settings: NCI-H522, 48 h, read-out: pLC50 (the source's name) (converted)
# [4] = read-out: pLC50 (the source's name) (converted)
structure (smiles),measurement,setting,value
COc1cc(O)cc(-c2cc(=O)c3cc(N4CCCC4)ccc3[nH]2)c1,GI50,OVCAR-4,97.7 nM
same,CC50,OVCAR-4; [4],> 100000 nM
same,TGI,OVCAR-4; read-out: pTGI,> 100000 nM
same,GI50,HOP-92,30900 nM
same,CC50,HOP-92; [4],> 100000 nM
same,TGI,HOP-92; read-out: pTGI,> 100000 nM
same,GI50,SK-MEL-28,74.1 nM
same,CC50,SK-MEL-28; [4],> 100000 nM
same,TGI,SK-MEL-28; read-out: pTGI,> 100000 nM
same,GI50,NCI-H460,324 nM
same,IC50,NCI-H460,2120 nM
same,LC50,NCI-H460,> 100000 nM
same,TGI,NCI-H460; read-out: pTGI,> 100000 nM
same,GI50,UACC-257,708 nM
same,CC50,UACC-257; [4],> 100000 nM
same,TGI,UACC-257; read-out: pTGI,> 100000 nM
same,GI50,NCI-H23,126 nM
same,CC50,NCI-H23; [4],> 100000 nM
same,TGI,NCI-H23; read-out: pTGI (converted),81300 nM
same,GI50,Malme-3M,25.7 nM
same,CC50,Malme-3M; [4],> 100000 nM
same,TGI,Malme-3M; read-out: pTGI,> 100000 nM
same,inhibition,Tubulin (Homo sapiens),Dose-dependent effect
same,GI50,SNB-75,34.7 nM
same,CC50,SNB-75; [4],77600 nM
same,TGI,SNB-75; read-out: pTGI (converted),13200 nM
same,GI50,MDA-MB-231,50.1 nM
same,CC50,MDA-MB-231; [4],> 100000 nM
same,TGI,MDA-MB-231; read-out: pTGI,> 100000 nM
same,GI50,HCT-116,35.5 nM
same,CC50,HCT-116; [4],> 100000 nM
same,TGI,HCT-116; read-out: pTGI,> 100000 nM
same,GI50,COLO 205,53.7 nM
same,TGI,COLO 205; read-out: pTGI (converted),219 nM
same,GI50,SF-295,110 nM
same,TGI,SF-295; read-out: pTGI (converted),11200 nM
same,GI50,UACC-62,646 nM
same,CC50,UACC-62; [4],> 100000 nM
same,TGI,UACC-62; read-out: pTGI,> 100000 nM
same,GI50,HCT-15,53.7 nM
same,CC50,HCT-15; [4],> 100000 nM
same,TGI,HCT-15; read-out: pTGI,> 100000 nM
same,GI50,CAKI-1,83.2 nM
same,CC50,CAKI-1; [4],> 100000 nM
same,TGI,CAKI-1; read-out: pTGI,> 100000 nM
same,GI50,SK-MEL-2,28.2 nM
same,CC50,SK-MEL-2; [4],87100 nM
same,GI50,OVCAR-3; read-out: pGI50 (converted),23.4 nM
same,CC50,OVCAR-3; [4],6460 nM
same,TGI,OVCAR-3; read-out: pTGI (converted),89.1 nM
same,GI50,DU-145,30.9 nM
same,CC50,DU-145; [4],> 100000 nM
same,TGI,DU-145; read-out: pTGI (converted),257 nM
same,IC50,NCI-H522 [1],42.3 nM
same,GI50,786-0,178 nM
same,CC50,786-0; [4],> 100000 nM
same,TGI,786-0; read-out: pTGI,> 100000 nM
same,GI50,NCI-H322M,72.4 nM
same,CC50,NCI-H322M; [4],> 100000 nM
same,TGI,NCI-H322M; read-out: pTGI,> 100000 nM
same,GI50,HCC 2998,45.7 nM
same,CC50,HCC 2998; [4],> 100000 nM
same,TGI,HCC 2998; read-out: pTGI,> 100000 nM
same,GI50,SK-MEL-5,24.6 nM
same,CC50,SK-MEL-5; [4],490 nM
same,TGI,SK-MEL-5; read-out: pTGI (converted),66.1 nM
same,GI50,MDA-MB-435,10 nM
same,TGI,MDA-MB-435; read-out: pTGI (converted),29.5 nM
same,GI50,RPMI-8226,468 nM
same,CC50,RPMI-8226; [4],> 100000 nM
same,TGI,RPMI-8226; read-out: pTGI,> 100000 nM
same,GI50,SNB-19,74.1 nM
same,CC50,SNB-19; [4],> 100000 nM
same,TGI,SNB-19; read-out: pTGI,> 100000 nM
same,GI50,SN12C,72.4 nM
same,CC50,SN12C; [4],> 100000 nM
same,TGI,SN12C; read-out: pTGI,> 100000 nM
same,CC50,[2]; [4],> 100000 nM
same,TGI,[2]; read-out: pTGI,> 100000 nM
same,CC50,NCI-H522 [3],3890 nM
